# Measured values reported in ChEMBL document CHEMBL5154824, “Design and synthesis of multifunctional microtubule targeting agents endowed with dual pro-apoptotic and anti-autophagic efficacy” (Eur J Med Chem, 2022).
# pEC50, pIC50: −log10 of the molar value. The source made the active and inactive calls. The rule behind the calls is not given here.
# Experiments:
# [1] = system: HeLa; assay: Cytotoxicity against human HeLa cells assessed as inhibition of cell growth measured after 48 hrs by MTT assay; assay type: functional, cell-based
# Outline: (§1)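 MTT assay. Cells were exposed for 48 h to increasing concentrations of compound. Ovarian A2780 was paired with its P-gp-overexpressing A2780AD counterpart, and HeLa with HeLa β3, which overexpresses the tubulin β3 isotype. IC50 is the mean ± SD of three independent experiments.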
# [2] = system: Emu-TCL1; assay: Induction of apoptosis in mouse Emu-TCL1 cells model of CLL assessed as mitochondrial membrane depolarization at 10 uM after 48 hrs by TMRM dye based flow cytometric analysis; assay type: functional, cell-based
# Outline: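 Splenocytes from Eμ-TCL1 leukaemic mice were treated with 10 μM or DMSO vehicle for 48 h, then TMRM-loaded. Flow cytometry gave the percentage of TMRM-low cells as mean ± SD (n = 3).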
# [3] = system: SCC-4; assay: Cytotoxicity against human SCC-4 cells assessed as reduction in cell viability measured after 48 hrs by alamar blue viability assay; assay type: functional, cell-based; conditions: SCC-4, 48 h
# Outline: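 Oral squamous carcinoma cells were exposed for 48 h to at least 8 increasing concentrations. Viability was read by AlamarBlue. IC50 is the concentration that halves viability, taken as the mean ± SD of at least three independent experiments.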
# [4] = system: SCC-4; assay: Induction of apoptosis in human SCC-4 cells assessed as increase in apoptotic cells at 2 uM after 48 hrs by Annexin V-FITC/PI staining based flow cytometry method; assay type: functional, cell-based
# Outline: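 SCC4 cells were treated at 0.5 or 2 μM for 48 h, then stained with Annexin V/PI and analysed by flow cytometry. Data are mean ± SEM of three independent experiments, with an unpaired one-tailed t-test versus vehicle.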
# [5] = system: Ca9-22; assay: Induction of apoptosis in human Ca9-22 cells assessed as increase in apoptotic cells at 0.5 uM after 48 hrs by Annexin V-FITC/PI staining based flow cytometry method; assay type: functional, cell-based
# Outline: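 Ca9.22 or TR146 cells were seeded at 30×10^4 cells/mL and treated with 500 nM compound or 1% EtOH (v/v) vehicle for 48 h. Annexin V/PI staining was read by flow cytometry, gating 10,000 cells on vehicle-treated cells. Data are mean ± SEM (n = 3).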
# [6] = system: KYSE-520 cell line; assay: Cytotoxicity against human KYSE520 cells assessed as inhibition of cell growth measured after 72 hrs by alamar blue viability assay; assay type: functional, cell-based; conditions: KYSE-520, 72 h
# Outline: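 KYSE-520 oesophageal cells were exposed to at least 8 increasing concentrations for 48 h or 72 h. Viability was read out to give IC50, as the mean ± SD of at least three independent experiments.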
# [7] = Cytotoxicity against human FLO-1 cells assessed as inhibition of cell growth measured after 72 hrs by MTT assay; assay type: functional, cell-based; conditions: FLO-1, 72 h
# Outline: (§2)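 Oesophageal adenocarcinoma lines were exposed to at least 8 increasing concentrations for 72 h. Viability was measured by MTT. IC50 is the mean ± SD of at least three independent experiments.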
# [8] = Cytotoxicity against human SKGT4 cells assessed as inhibition of cell growth measured after 72 hrs by MTT assay; assay type: functional, cell-based; conditions: SKGT4, 72 h; outline: as §2
# [9] = system: NIH3T3; assay: Cytotoxicity against mouse NIH3T3 cells assessed as inhibition of cell growth measured after 24 hrs by neutral red uptake assay; assay type: functional, cell-based; conditions: NIH3T3, 24 h
# Outline: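 Neutral red uptake viability test. NIH3T3 fibroblasts or primary human oral epithelial cells were exposed to compound at 0.1 to 120 μM. EC50 was derived, with SD below 5%.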
# [10] = system: A2780; assay: Cytotoxicity against human A2780 cells assessed as inhibition of cell growth measured after 48 hrs by MTT assay; assay type: functional, cell-based; conditions: A2780, 48 h; outline: as §1
# [11] = system: A2780; assay: Cytotoxicity against human A2780AD cells assessed as inhibition of cell growth measured after 48 hrs by MTT assay; assay type: functional, cell-based; conditions: A2780, 48 h; outline: as §1
# [12] = system: HeLa; assay: Cytotoxicity against human HeLa cells overexpressing tubulin beta3 assessed as inhibition of cell growth measured after 48 hrs by MTT assay; assay type: functional, cell-based; outline: as §1
# [13] = Mutagenicity in Salmonella typhimurium TA98 in presence of rat liver S9 fraction at 0.3 to 60 uM by AMES test; assay type: toxicity, subcellular; conditions: salmonella enterica subsp. enterica serovar typhimurium, s9, 60 µM; dose 0.3-60 µM
# [14] = system: SCC-4; assay: Induction of autophagy in human SCC-4 cells assessed as increase in LC3-II to LC3-I ratio at 10 uM incubated for 30 mins in presence of EBSS followed by compound addition and measured after 3 hrs by Western blot analysis; assay type: functional, cell-based
# Outline: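 SCC4 cells were pre-incubated with or without EBSS for 30 min, then given 10 μM compound, with 10 μM chloroquine as reference, for 3 h. LC3-I/II was assessed by Western blot with GAPDH loading control. The LC3-II/LC3-I ratio came from densitometry, as mean ± SEM of four experiments, with an unpaired one-tailed t-test.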
# [15] = system: SCC-4; assay: Induction of autophagy in human SCC-4 cells assessed as increase in UlK1 phosphorylation at 10 uM in measured after 24 hrs by Immunoblotting analysis; assay type: functional, cell-based
# Outline: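 SCC4 cells under basal conditions were treated at 10 μM for 24 h. Autophagy-related proteins were immunoblotted, and densitometry was expressed as a ratio normalised to vehicle control.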
# [16] = molecular target: Mitogen-activated protein kinase; ERK1/ERK2 (Homo sapiens) (UniProt P27361+P28482); assay: Inhibition of ERK1/2 phosphorylation in human HL-60 cells at 10 uM measured after 2 hrs by Immunoblotting analysis; assay type: cell-based
# Outline: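 HL-60 cells were treated at 10 μM or with DMSO vehicle for 2 h. Phospho-NF-κB and phospho-Erk1/2 were immunoblotted and quantified by densitometry relative to β-tubulin. Data are mean ± SD (n = 2), analysed by one-way ANOVA.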
# [17] = Aqueous solubility of the compound in pH 3 measured after 24 hrs by HPLC/DAD/UV analysis; assay type: physicochemical; conditions: aqueous solution at pH 3, pH 3
# Outline: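 Solubility in aqueous buffer at pH 3, measured by HPLC after 24 h.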
# [18] = Metabolic stability in human liver microsomes assessed as apparent decay constant by HPLC analysis; assay type: ADME, Microsome
# Outline: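 Compound incubated with human liver microsomes plus an NADPH-generating system. Log % of compound recovered (100% at 0 min) was plotted against incubation time and fitted to a monoexponential decay. Controls were boiled microsomes, or microsomes without NADPH-GS, at 37 °C for 60 min.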
# [19] = molecular target: T1, Tubulin (Homo sapiens) (UniProt P68371+Q9H4B7+P0DPH7+P68366+Q13509+Q71U36+P04350+Q3ZCM7+P07437+P68363+Q9BQE3+Q6PEY2+Q13885+Q9BVA1+Q9BUF5); assay: Inhibition of tubulin (unknown origin) assembly measured at 5 uM by fluorescence assay; assay type: protein-complex assay
# [20] = molecular target: T1, Tubulin (Homo sapiens); assay: Binding affinity to tubulin (unknown origin) using podophyllotoxin by Competition assay; assay type: protein-complex assay
# Outline: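 Fluorescence competition: compound and tubulin at equal concentrations (0.1, 0.5 or 1 μM each) titrated with podophyllotoxin up to 10 μM; excitation 350 nm, emission read at 450 nm on plate reader; displacement judged as fluorescence decrease.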
# [21] = system: HeLa; assay: Induction of morphological changes in human HeLa cells assessed as effect on actin cytoskeleton at 10 uM incubated for 3 hrs by phalloidin staining based laser scanning confocal microscopic analysis; assay type: functional, cell-based
# Outline: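 HeLa cells in growth medium were treated at 1 or 10 μM, with BafA1 300 nM as reference, for 3 h. Cells were fixed in 4% PFA, stained with anti-GM130 for the Golgi and AF647-phalloidin for actin, and imaged by laser scanning confocal microscopy.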
# Sequence of Mitogen-activated protein kinase; ERK1/ERK2 (Homo sapiens) (P27361 whole entry, looked up): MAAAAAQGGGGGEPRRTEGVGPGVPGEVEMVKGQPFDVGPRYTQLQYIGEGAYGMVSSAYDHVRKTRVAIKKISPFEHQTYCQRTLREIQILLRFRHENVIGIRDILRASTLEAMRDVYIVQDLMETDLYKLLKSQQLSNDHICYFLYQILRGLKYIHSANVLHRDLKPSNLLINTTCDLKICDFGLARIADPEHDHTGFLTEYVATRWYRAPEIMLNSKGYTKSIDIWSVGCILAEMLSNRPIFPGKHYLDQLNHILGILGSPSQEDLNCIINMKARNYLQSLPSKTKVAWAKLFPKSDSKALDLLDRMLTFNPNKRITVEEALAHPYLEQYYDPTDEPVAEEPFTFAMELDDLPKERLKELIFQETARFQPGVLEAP
# Sequence of Mitogen-activated protein kinase; ERK1/ERK2 (Homo sapiens) (P28482 whole entry, looked up): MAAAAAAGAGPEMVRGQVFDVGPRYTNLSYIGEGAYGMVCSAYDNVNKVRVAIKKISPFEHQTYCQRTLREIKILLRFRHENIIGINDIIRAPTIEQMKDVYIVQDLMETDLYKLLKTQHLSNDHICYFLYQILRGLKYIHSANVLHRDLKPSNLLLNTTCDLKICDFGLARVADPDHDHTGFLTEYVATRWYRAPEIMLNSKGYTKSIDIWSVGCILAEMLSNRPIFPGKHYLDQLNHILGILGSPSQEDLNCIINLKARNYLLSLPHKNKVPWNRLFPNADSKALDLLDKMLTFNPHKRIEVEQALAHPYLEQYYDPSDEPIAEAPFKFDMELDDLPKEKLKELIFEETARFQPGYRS
Compound,Activity [2],pIC50 [3],Activity [4],pIC50 [6],pEC50 [9],Activity [13],Activity [14],Activity [15],inhibition [16],solubility at 24 h [17] [µM],k el [18] [s⁻¹],also measured
CN1CCN(C(=O)OC2=C(c3cccc4ncccc34)Oc3cc4ccccc4cc3-n3cccc32)CC1,Active,6.27,Active,5.77,6.35,Non-Toxic,Active,Active,Active,204,0.000367,pIC50 [1]: 6.33; Activity [5]: Active; pIC50 [7]: 6.40; pIC50 [8]: 6.26; pIC50 [10]: 6.22; pIC50 [11]: 6.40; pIC50 [12]: 6.48; inhibition [19]: 100%; Activity [20]: Active
O=C(OC1=C(c2cccc3ncccc23)Oc2cc3ccccc3cc2-n2cccc21)C1CCNCC1,Active,6.07,Active,6.05,6.22,Non-Toxic,Active,Active,Active,271,0.000127,Activity [21]: Active
